≈ marks a conversion by molar mass, not a printed value. Calls of active or inactive are those of the source. The rule behind the calls is not given here.
Columns and labels:
[1] = Kinetic solubility of compound in PBS at pH 7.4 by UV-VIS absorption spectrophotometry analysis; type: physicochemical; conditions: for solubility kinetic: PBS, read-out: Kinetic_solubility; for Kinetic_solubility: buffer
How it was run: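 A 10 mM DMSO stock was diluted into PBS pH 7.4 at a target of 200 µM (final PBS:DMSO 98:2), in triplicate. Agitated 500 rpm for 90 min, then filtered. Filtrate diluted to PBS:DMSO 80:20 and its UV absorbance compared against a 200–6.75 µM standard series to give the concentration remaining in solution.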

[2] = Distribution coefficient, logD of compound at pH 7.4 by shake flask method based LC-MS/MS analysis; type: physicochemical; conditions: octanol/water
How it was run: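 Shake-flask method: compound diluted from 10 mM DMSO stock into equal volumes of octanol and PBS, final concentration 100 µM. Shaken 12 h, then centrifuged. Both layers analysed in triplicate by LC-MS/MS (MRM, C8 UPLC). LogD = log10 of the octanol/buffer peak-area ratio.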

[3] = target: T1, N-formyl peptide receptor 2 (Homo sapiens, UniProt P25090); assay: Agonist activity at FPRL1 (unknown origin) expressed in CHO-K1 cells assessed as stimulation of beta-arrestin recruitment incubated for 150 mins by beta-galactosidase based PathHunter assay; type: functional, cell-based
T1 sequence (P25090 whole entry): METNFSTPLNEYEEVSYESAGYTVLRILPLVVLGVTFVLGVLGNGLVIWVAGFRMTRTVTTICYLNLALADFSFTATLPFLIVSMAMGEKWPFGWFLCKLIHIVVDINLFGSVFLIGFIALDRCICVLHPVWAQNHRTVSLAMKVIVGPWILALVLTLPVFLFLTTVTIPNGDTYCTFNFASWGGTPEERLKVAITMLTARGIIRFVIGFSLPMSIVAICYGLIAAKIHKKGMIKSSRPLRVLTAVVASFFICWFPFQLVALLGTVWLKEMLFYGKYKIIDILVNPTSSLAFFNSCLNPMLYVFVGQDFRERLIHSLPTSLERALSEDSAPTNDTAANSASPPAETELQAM
How it was run: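 PathHunter CHO-K1 FPRL1 cells expressing β-gal enzyme-fragment complementation, 5000 cells/well, held overnight at 37 °C. Stimulated with half-log serial dilutions of compounds (10 mM stocks in PBS) for 150 min at 37 °C. High control was WKYMVm at 100 nM. Detection reagent added for 60 min at RT in the dark, then chemiluminescence read.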

[4] = Microsomal stability in human liver microsomes assessed as half life at 1 uM preincubated for 5 mins followed by NADPH regenerating system addition measured after 30 mins by LC-MS/MS analysis; type: ADME, Microsome; conditions: t1/2, time 35 min
How it was run: (§1)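 Human or mouse liver microsomes (0.2 mg/mL protein) with compound at 1 µM final, pre-incubated 5 min at 37 °C. Reaction started with NADPH generating solution and agitated at 37 °C, with samples quenched up to 30 min. Centrifuged; supernatant analysed in triplicate by LC-MS.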

[5] = Microsomal stability in mouse liver microsomes assessed as half life at 1 uM preincubated for 5 mins followed by NADPH regenerating system addition measured after 30 mins by LC-MS/MS analysis; type: ADME, Microsome; conditions: t1/2, time 35 min; how it was run: as §1
[6] = target: T1, N-formyl peptide receptor 2; assay: Agonist activity at FPRL1 (unknown origin) expressed in CHO-K1 cells assessed as increase in calcium mobilization incubated for 2.5 hrs by cellular based FLIPR assay; type: functional, cell-based
How it was run: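 CHO-K1 cells overexpressing hFPR2, plated at 20,000 cells/well in F-12 with 10% FBS and held overnight at 37 °C. Loaded with FLIPR Calcium 6 dye for 2 h at 37 °C, then 30 min at RT in the dark. Compounds were half-log serially diluted from 10 mM stocks in HBSS/20 mM HEPES. Cytosolic Ca2+ rise read on FLIPR Tetra. WKYMVm served as control.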

[7] = target: T2, N-formyl peptide receptor 2 (Homo sapiens) (UniProt P25090); assay: Agonist activity at FPRL1 (unknown origin) expressed in CHO-K1 cells assessed as increase in calcium mobilization […] incubated for 2.5 hrs by cellular based FLIPR assay; type: functional, cell-based
T2 sequence (whole entry): T1 sequence (P25090 whole entry)
How it was run: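 CHO-K1 cells overexpressing human FPR2 (PathHunter FPRL1 line), plated at 20,000/well in F-12 with 10% FBS and held 1 h RT, then overnight at 37 °C. Calcium 6 dye loaded 2 h at 37 °C, then 30 min RT in the dark. Compounds were half-log serially diluted from 10 mM stocks in HBSS with 20 mM HEPES. Cytosolic Ca2+ rise read on FLIPR Tetra.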

[8] = target: T2, N-formyl peptide receptor 2 (Homo sapiens); assay: Agonist activity at FPRL1 (unknown origin) expressed in CHO-K1 cells assessed as stimulation of beta-arrestin recruitment […] incubated for 150 mins by beta-galactosidase based PathHunter assay; type: functional, cell-based
How it was run: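 PathHunter CHO-K1 FPRL1 cells carry complementing β-galactosidase fragments. Plated at 5000/well, held 1 h RT, then overnight at 37 °C. Compounds were half-log serially diluted from 10 mM stocks in PBS. Stimulation 150 min at 37 °C; W-peptide (WKYMVm, 100 nM) was the high control. Detection reagent added for 60 min RT in the dark, with chemiluminescence read-out.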

[9] = filed as agonist, time 0.067 hrs, in the assay text read “measured for 240 s” for “incubated for 2.5 hrs”

SMILES | solubility kinetic [1] [µM] | logD ([2]; read-out: logD) | EC50 ([3]; read-out: EC50) [nM] | half-life at 1 µM [4] [h] | half-life at 1 µM [5] [h] | EC50 ([6]; read-out: EC50) [nM] | Emax [7, 9] [%] | Emax ([8]; filed as agonist) [%] | logD [2] | EC50 ([3]; cho-k1) | Emax ([7]; time 2.5 hrs) | Emax [8] | EC50 ([6]; cho-k1) | Kinetic_solubility [1] [µM]
Cn1cc(N2CCC(NC(=O)NCc3cc(F)cc(F)c3)C2=O)cn1 (centres undefined) | – | 2.1 | – | 9.73 | – | – | – | – | – | Not Active | inactive | inactive | Not Active | –
CC(C)(C)OC(=O)N1CC(N2CCC(NC(=O)Nc3ccc(Br)cc3)C2=O)C1 (centres undefined) | 222 (≈ 101 µg/mL) | > 4 | 2350 | 1.88 | 1.87 | 410 | 67 | 103 | – | – | – | – | – | –
COc1ccc(CNC(=O)NC2CCN(c3ccccc3)C2=O)cc1 (centres undefined) | – | 1.99 | – | 5.48 | 5.95 | – | – | – | – | Not Active | inactive | inactive | Not Active | –
CC1CC(NC(=O)NCc2nccn2C)C(=O)N1c1ccccc1 (centres undefined) | – | 1 | – | – | – | – | – | – | – | Not Active | inactive | inactive | Not Active | –
CC(NC(=O)NC1CCN(c2ccccc2)C1=O)c1ccncc1 (centres undefined) | – | 2 | – | 6.83 | – | – | – | – | – | Not Active | inactive | inactive | Not Active | –
O=C(Nc1ccc(Br)cc1)NC1CCN(c2ccc(F)cc2)C1=O (centres undefined) | – | > 4 | 510 | > 6.67 | 0.55 | 1970 | – | – | – | – | – | – | – | –
CC(NC(=O)NC1CC(C)N(c2ccccc2)C1=O)c1ccncc1 (centres undefined) | – | 2.8 | – | 8.42 | 2.52 | – | – | – | – | Not Active | inactive | inactive | Not Active | –
CC(C)(C)OC(=O)N1CCC(CN2CCC(NC(=O)Nc3ccc(Br)cc3)C2=O)CC1 (centres undefined) | 53 (≈ 26.3 µg/mL) | > 4 | 2160 | 0.317 | 0.317 | 400 | 86 | 92 | – | – | – | – | – | –
CCc1ccc(C(C)NC(=O)NC2CCN(c3cnn(C)c3)C2=O)cc1 (centres undefined) | – | – | – | – | – | – | – | – | – | Not Active | inactive | inactive | Not Active | –
O=C(Nc1ccc(Br)cc1)NC1CCN(CC2CCNCC2)C1=O (centres undefined) | 227 (≈ 89.7 µg/mL) | 0.8 | 3290 | 6.35 | 2.33 | 270 | 84 | 102 | – | – | – | – | – | –
N#Cc1ccc(NC(=O)NC2CCN(c3ccccc3F)C2=O)cc1 (centres undefined) | – | 2.7 | – | 1.42 | 2.87 | 15000 | 123 | – | – | Not Active | – | inactive | – | –
O=C(Nc1ccc(Br)cc1)NC1CCN(c2cnn(-c3ccncc3)c2)C1=O (centres undefined) | 3 (≈ 1.32 µg/mL) | 4.3 | 3760 | 11 | – | – | – | 103 | – | – | inactive | – | Not Active | –

Further lines, results first:

solubility kinetic [1] [µM] | logD ([2]; read-out: logD) | EC50 ([3]; read-out: EC50) [nM] | half-life at 1 µM [4] [h] | half-life at 1 µM [5] [h] | EC50 ([6]; read-out: EC50) [nM] | Emax [7, 9] [%] | Emax ([8]; filed as agonist) [%] | logD [2] | EC50 ([3]; cho-k1) | Emax ([7]; time 2.5 hrs) | Emax [8] | EC50 ([6]; cho-k1) | Kinetic_solubility [1] [µM] | SMILES
207 (≈ 94.7 µg/mL) | 3 | 700 | 0.933 | 0.6 | 370 | – | – | – | – | – | – | – | – | O=C(Nc1ccc(Br)cc1)NC1CCN(C2CCN(Cc3ccccc3)C2)C1=O (stereo in doubt; 18) [listing 1 of 2 here]
61 (≈ 29.4 µg/mL) | 4.6 | 6300 | 4.17 | 0.522 | 730 | 42 | 93 | – | – | – | – | – | – | CC(C)(C)OC(=O)N1CCC(N2CCC(NC(=O)Nc3ccc(Br)cc3)C2=O)CC1 (centres undefined)
152 (≈ 71.7 µg/mL) | 3.5 | 2870 | 1.87 | 1.17 | 350 | 76 | 96 | – | – | – | – | – | – | O=C(Nc1ccc(Br)cc1)NC1CCN(C2CCN(Cc3ccccc3)CC2)C1=O (centres undefined)
71 (≈ 34.2 µg/mL) | – | 1380 | – | – | 130 | – | – | > 4 | – | – | – | – | – | CC(C)(C)OC(=O)N1CCC[C@H](N2CCC(NC(=O)Nc3ccc(Br)cc3)C2=O)C1 (stereo in doubt; 19) [listing 1 of 2 here]
– | – | – | – | – | – | 128 | 100 | – | – | – | – | – | – | O=C(Nc1ccc(Br)cc1)NC1CCN(C2CCN(Cc3ccccc3)C2)C1=O (stereo in doubt; 17) [listing 1 of 2 here]
57 (≈ 26.7 µg/mL) | 4.6 | 400 | 3.15 | 0.633 | 280 | 150 | 95 | – | – | – | – | – | – | Cc1nn(-c2ccccc2)c(C)c1N1CCC(NC(=O)Nc2ccc(Br)cc2)C1=O (centres undefined)
234 (≈ 89.2 µg/mL) | 0.3 | 1030 | – | – | 230 | 68 | 100 | – | – | – | – | – | – | O=C(Nc1ccc(Br)cc1)NC1CCN(C2CCNCC2)C1=O (centres undefined)
– | 4.1 | 550 | – | 0.5 | 60 | – | – | – | – | – | – | – | 54 | CC(C)(C)OC(=O)N1CCC[C@H](N2CCC(NC(=O)Nc3ccc(Br)cc3)C2=O)C1 (stereo in doubt; 20) [listing 1 of 2 here]
– | – | 1370 | – | – | 2700 | – | – | 3.3 | – | – | – | – | 210 | O=C(Nc1ccc(Br)cc1)NC1CCN(C2CCN(Cc3ccccc3)C2)C1=O (stereo in doubt; 17) [listing 2 of 2 here]
75 (≈ 29.1 µg/mL) | 4.4 | – | 2.8 | 2.12 | – | – | – | – | Not Active | inactive | inactive | Not Active | – | O=C(Nc1ccc(Br)cc1)NC1CCN(Cc2ccccc2)C1=O (centres undefined)
– | – | – | – | – | – | 71 | 89 | – | – | – | – | – | – | CC(C)(C)OC(=O)N1CCC[C@H](N2CCC(NC(=O)Nc3ccc(Br)cc3)C2=O)C1 (stereo in doubt; 19) [listing 2 of 2 here]
192 (≈ 93.2 µg/mL) | 2.5 | 2250 | 3.78 | 2.02 | 250 | 99 | 93 | – | – | – | – | – | – | O=C(Nc1ccc(Br)cc1)NC1CCN(CC2CCN(Cc3ccccc3)CC2)C1=O (centres undefined)
– | – | – | – | – | – | 73 | 86 | – | – | – | – | – | – | CC(C)(C)OC(=O)N1CCC[C@H](N2CCC(NC(=O)Nc3ccc(Br)cc3)C2=O)C1 (stereo in doubt; 20) [listing 2 of 2 here]
– | 3.9 | 385 | 0.95 | 0.733 | 8 | – | 96 | – | – | – | – | – | – | O=C(Nc1ccc(Br)cc1)NC1CCN(C2CCN(c3ncccn3)CC2)C1=O (centres undefined)
– | > 4 | – | 3.48 | 1.78 | – | – | – | – | Not Active | inactive | inactive | Not Active | – | O=C(Nc1ccc(Br)cc1)NC1CCN(c2cnn(-c3ccccc3)c2)C1=O (centres undefined)
– | – | – | – | – | – | 84 | 99 | – | – | – | – | – | – | O=C(Nc1ccc(Br)cc1)NC1CCN(C2CCN(Cc3ccccc3)C2)C1=O (stereo in doubt; 18) [listing 2 of 2 here]
